Assay results collected from several papers.
Each line is one published result; the experiments were not run side by side.
Target: Histamine H2 receptor (HRH2, Homo sapiens, UniProt P25021)

| SMILES | effect on | action | technique | tested at | notes | endpoint | value |
| --- | --- | --- | --- | --- | --- | --- | --- |
| CCN(Cc1ccccc1C(F)(F)F)C(=O)C1CCN(S(=O)(=O)c2ccc3[nH]ncc3c2)CC1 | ligand displacement | – | radioligand | 10 µM | – | inhibition | 5% |
| N#Cc1ccc(Nc2ccc3[nH]c(=O)[nH]c3c2)c(Cl)c1 | cell-free assay | – | – | 10 µM | – | inhibition | 2.26% |
| O=C(Nc1ccc(S(=O)(=O)N2CCC(Cl)CC2)cc1)c1ccc([N+](=O)[O-])o1 | ligand displacement | – | radioligand | 10 µM | – | inhibition | 10% |
| CCN(CC)c1ccc(C2Nc3ccc(C(=O)c4ccccc4)cc3NC3=C2C(=O)CC(C)(C)C3)cc1 (stereo not drawn) | ligand displacement | – | radioligand | 10 µM | – | inhibition | 38% |
| COCCOc1nc(-c2ccc(Cl)nc2)nc2c1CN(C(=O)c1ncn3ccccc13)CC2 | ligand displacement | – | – | 10 µM | – | inhibition | -0.24% |
| O=C(c1ccc(F)cc1)N(Cc1ccccc1)C1CCCCC1 | cell-free assay | – | – | 10 µM | – | inhibition | -3% |
| O=C1N=C(N2CCCCN2)S/C1=C\c1ccc(F)cc1O | ligand displacement | – | radioligand | 10 µM | – | inhibition | < 10% |
| N=C(NCCCCCCCCCCCCN)NCCCc1c[nH]cn1 | GTPγS binding | agonist | radiometric | – | cell membranes | Emax | 66% |
| N#Cc1cc(Cn2c(N3CCCC3)nc3ccccc32)ccc1F | ligand displacement | – | – | 10 µM | – | inhibition | 64.1% |
| O=C(c1ccc(Cl)cc1)N(Cc1ccccc1)C1CCCCC1 | cell-free assay | – | – | 10 µM | – | inhibition | -27.3% |
| CCCNc1nc2ccccc2n1Cc1ccc(Cl)cc1 | ligand displacement | – | – | 10 µM | – | inhibition | 83.3% |
| Cc1nc(N)sc1CCCNC(=N)NCCCCCCCCNC(=N)NCCCc1sc(N)nc1C | GTPγS binding | agonist | radiometric | – | cell membranes | Emax | 52% |
